Experimental findings from ChEMBL document CHEMBL2010769, “Synthesis and antiviral activity of 6-deoxycyclopropavir, a new prodrug of cyclopropavir” (Bioorg Med Chem, 2012) are described below.

Experiment [1] deals with Murid betaherpesvirus 1. As to the kind of experiment: Antiviral activity against MCMV infected in BALB/c mouse assessed as decrease in virus-induced mean day of death at 50 mg/kg, po qd for 5 days administered 24 hrs after viral infection (reference value: 4.9 +/- 0.7 days). It is filed as functional.
For experiment [2], the system named is Murid betaherpesvirus 1. As to the kind of experiment: Antiviral activity against MCMV infected in BALB/c mouse assessed as decrease in virus-induced mortality at 16.7 mg/kg, po qd for 5 days administered 24 hrs after viral infection (reference value: 67%). The format is functional. Further details: scale not given: the % may be the effect or the level left. Summed up: (§1)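 Female BALB/c mice (3 weeks, 15/group) were inoculated ip with MCMV Smith at about LD90. Oral dosing of 0.2 mL in 0.4% CMC ran once daily for 5 days, starting 24 or 48 h post-inoculation. Mice were observed daily for 21 days. Mortality was compared with CMC placebo by Fisher's exact test.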

Experiment [3] deals with Murid betaherpesvirus 1. Description: Antiviral activity against MCMV infected in BALB/c mouse assessed as decrease in virus-induced mortality at 5.6 mg/kg, po qd for 5 days administered 48 hrs after viral infection (reference value: 100%). Further details: scale not given: the % may be the effect or the level left. The format is functional. Summed up: as §1
Experiment [4] concerns Murid betaherpesvirus 1. As to the kind of experiment: Antiviral activity against MCMV infected in BALB/c mouse assessed as decrease in virus-induced mean day of death at 50 mg/kg, po qd for 5 days administered 48 hrs after viral infection (reference value: 5.1 +/- 0.9 days). The format is functional.
The subject of experiment [5] is Murid betaherpesvirus 1. As to the kind of experiment: Antiviral activity against MCMV infected in BALB/c mouse assessed as decrease in virus-induced mortality at 5.6 mg/kg, po qd for 5 days administered 24 hrs after viral infection (reference value: 67%). Further details: scale not given: the % may be the effect or the level left. The format is functional. In short, it runs like this: as §1

In experiment [6] the test system is Murid betaherpesvirus 1. Description: Antiviral activity against MCMV infected in BALB/c mouse assessed as decrease in virus-induced mortality at 50 mg/kg, po qd for 5 days administered 48 hrs after viral infection (reference value: 100%). The format is functional. Further details: scale not given: the % may be the effect or the level left. In short, it runs like this: as §1

For experiment [7], the system named is Murid betaherpesvirus 1. As to the kind of experiment: Antiviral activity against MCMV infected in BALB/c mouse assessed as decrease in virus-induced mean day of death at 16.7 mg/kg, po qd for 5 days administered 24 hrs after viral infection (reference value: 4.9 +/- 0.7 days). The format is functional.
The subject of experiment [8] is Murid betaherpesvirus 1. Description: Antiviral activity against MCMV infected in BALB/c mouse assessed as decrease in virus-induced mean day of death at 5.6 mg/kg, po qd for 5 days administered 24 hrs after viral infection (reference value: 4.9 +/- 0.7 days). The format is functional.
The test system of experiment [9] is Murid betaherpesvirus 1. As to the kind of experiment: Antiviral activity against MCMV infected in BALB/c mouse assessed as decrease in virus-induced mean day of death at 5.6 mg/kg, po qd for 5 days administered 48 hrs after viral infection (reference value: 5.1 +/- 0.9 days). It is filed as functional.
Experiment [10] relates to Murid betaherpesvirus 1. Description: Antiviral activity against MCMV infected in BALB/c mouse assessed as decrease in virus-induced mortality at 50 mg/kg, po qd for 5 days administered 24 hrs after viral infection (reference value: 67%). It is filed as functional. Details: scale not given: the % may be the effect or the level left. Summed up:
as §1

The subject of experiment [11] is Murid betaherpesvirus 1. Description: Antiviral activity against MCMV infected in BALB/c mouse assessed as decrease in virus-induced mortality at 16.7 mg/kg, po qd for 5 days administered 48 hrs after viral infection (reference value: 100%). It is filed as functional. Details: scale not given: the % may be the effect or the level left. Summed up:
as §1

For experiment [12], the system named is Murid betaherpesvirus 1. As to the kind of experiment: Antiviral activity against MCMV infected in BALB/c mouse assessed as decrease in virus-induced mean day of death at 16.7 mg/kg, po qd for 5 days administered 48 hrs after viral infection (reference value: 5.1 +/- 0.9 days). The format is functional.
In experiment [13] the test system is Murid betaherpesvirus 1. As to the kind of experiment: Antiviral activity against MCMV infected in SCID mouse assessed as log10 reduction in viral titer in spleen at 10 mg/kg, po relative to control. The format is functional.
The subject of experiment [14] is Murid betaherpesvirus 1. As to the kind of experiment: Antiviral activity against MCMV infected in SCID mouse assessed as log10 reduction in viral titer in kidney at 10 mg/kg, po relative to control. The format is functional.
Experiment [15] concerns Murid betaherpesvirus 1. Description: Antiviral activity against MCMV infected in SCID mouse assessed as log10 reduction in viral titer in liver at 10 mg/kg, po relative to control. The format is functional.
Experiment [16] has as its system Murid betaherpesvirus 1. As to the kind of experiment: Antiviral activity against MCMV infected in SCID mouse assessed as log10 reduction in viral titer in lung at 10 mg/kg, po relative to control. The format is functional.
Experiment [17] concerns Human betaherpesvirus 5. As to the kind of experiment: Antiviral activity against HCMV Toledo infected in human thymus/liver tissue xenografted in SCID mouse assessed as decrease in viral infection at 20 mg/kg, po qd for 14 days by RT-PCR analysis (reference value: 92%). It is filed as functional, strain Toledo. Further details: scale not given: the % may be the effect or the level left. Background: Xenograft models place foreign cells or tissue in a host animal.

Experiment [18] deals with Human betaherpesvirus 5. As to the kind of experiment: Antiviral activity against HCMV Toledo infected in human thymus/liver tissue xenografted in SCID mouse assessed as decrease in viral infection at 20 mg/kg, po qd for 28 days measured on day 35 by RT-PCR analysis (reference value: 67%). Details: scale not given: the % may be the effect or the level left. It is filed as functional, strain Toledo.

For experiment [19], the system named is Human betaherpesvirus 5. Description: Antiviral activity against HCMV Toledo infected in human thymus/liver tissue xenografted in SCID mouse assessed as mean log10 genome equivalents/animal at 20 mg/kg, po qd for 14 days by RT-PCR analysis (reference value: 3.50 +/- 0.878). It is filed as functional, strain Toledo.
The test system of experiment [20] is Human betaherpesvirus 5. Description: Antiviral activity against HCMV Toledo infected in human thymus/liver tissue xenografted in SCID mouse assessed as mean log10 genome equivalents/animal at 20 mg/kg, po qd for 21 days by RT-PCR analysis (reference value: 3.82 +/- 1.24). The format is functional, strain Toledo.
For experiment [21], the system named is Human betaherpesvirus 5. As to the kind of experiment: Antiviral activity against HCMV Toledo infected in human thymus/liver tissue xenografted in SCID mouse assessed as mean log10 genome equivalents/animal at 20 mg/kg, po qd for 28 days by RT-PCR analysis (reference value: 3.73 +/- 0.784). It is filed as functional, strain Toledo.
Experiment [22] relates to Human betaherpesvirus 5. As to the kind of experiment: Antiviral activity against HCMV Toledo infected in human thymus/liver tissue xenografted in SCID mouse assessed as decrease in viral infection at 20 mg/kg, po qd for 21 days by RT-PCR analysis (reference value: 92%). It is filed as functional, strain Toledo. Details: scale not given: the % may be the effect or the level left.

The test system of experiment [23] is Human betaherpesvirus 5. As to the kind of experiment: Antiviral activity against HCMV Toledo infected in human thymus/liver tissue xenografted in SCID mouse assessed as decrease in viral infection at 20 mg/kg, po qd for 28 days by RT-PCR analysis (reference value: 92%). The format is functional, strain Toledo. Further details: scale not given: the % may be the effect or the level left.

Experiment [24] has as its system Human betaherpesvirus 5. Description: Antiviral activity against HCMV Toledo infected in human thymus/liver tissue xenografted in SCID mouse assessed as mean log10 genome equivalents/animal at 20 mg/kg, po qd for 28 days measured on day 35 by RT-PCR analysis (reference value: 3.28 +/- 1.422). It is filed as functional, strain Toledo.

For `Nc1nc2c(ncn2COC(CO)CO)c(=O)[nH]1` [GANCICLOVIR], the Activity in the experiment with Murid betaherpesvirus 1 [1] is 6 days; in the experiment with Murid betaherpesvirus 1 [2], 20%; in the experiment on Murid betaherpesvirus 1 [3] it was 93%; in the experiment on Murid betaherpesvirus 1 [4], 5.7 days; with Murid betaherpesvirus 1 [5] it was 87%; in the experiment on Murid betaherpesvirus 1 [6] it was 20%. Also, the Activity with Murid betaherpesvirus 1 [7] was determined as 6.3 days; in the experiment on Murid betaherpesvirus 1 [8], 6.8 days; with Murid betaherpesvirus 1 [9] it was 6.4 days; with Murid betaherpesvirus 1 [10] it was 7%; in the experiment with Murid betaherpesvirus 1 [11], 53%; in the experiment on Murid betaherpesvirus 1 [12], 7.3 days.

With `Nc1nc2c(ncn2/C=C2/CC2(CO)CO)c(=O)[nH]1` [FILOCICLOVIR], the FC in the experiment on Murid betaherpesvirus 1 [13], in the experiment with Murid betaherpesvirus 1 [14], in the experiment on Murid betaherpesvirus 1 [15] and in the experiment on Murid betaherpesvirus 1 [16] was 2 in each case.

Regarding `Nc1ccn(C[C@@H](CO)OCP(=O)(O)O)c(=O)n1.O.O` [CIDOFOVIR], the Activity turned out to be 82% in the experiment with Human betaherpesvirus 5 [17]; 0% in the experiment with Human betaherpesvirus 5 [18]; 2.47 in the experiment with Human betaherpesvirus 5 [19]; 2.83 in the experiment on Human betaherpesvirus 5 [20]; 2.08 in the experiment on Human betaherpesvirus 5 [21]; 100% in the experiment with Human betaherpesvirus 5 [22]. Also, the values for the Activity in the experiment on Human betaherpesvirus 5 [23] and in the experiment on Human betaherpesvirus 5 [24] were 50% and 1.59, respectively.
